Tests used:
Parameters in all cases: scale not given: the % may be the effect or the level left
[1] = Antiplatelet activity against rabbit platelets assessed as inhibition of PAF-induced platelet aggregation at 25 ug/ml preincubated for 3 mins by turbidimetric method; format: functional, Oryctolagus cuniculus
Outline: (§1)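 Washed rabbit platelets were preincubated with test sample or 0.5% DMSO vehicle for 3 min at 37 °C. Inducers were thrombin 0.1 U/mL, arachidonic acid 100 μM, collagen 10 μg/mL or PAF 2 nM. Turbidimetric read-out took platelet suspension absorbance as 0% and platelet-free Tyrode's as 100% aggregation, measured at 6 min. Results are mean ± SEM with n per entry.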

Aorta [2] = assay: Vasorelaxation activity in rat aorta assessed as inhibition of K+-induced contraction at 12.5 ug/ml preincubated for 15 mins relative to control; format: functional
Outline: (§2)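 Rat aorta was preincubated with test sample or 0.1% DMSO vehicle at 37 °C for 15 min. Contraction was then evoked with high K+ (80 mM) or norepinephrine (3 μM). Response is expressed as percent of control contraction, mean ± SEM, n = 3.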

Aorta [3] = assay: Vasorelaxation activity in rat aorta assessed as inhibition of K+-induced contraction at 3.8 ug/ml preincubated for 15 mins relative to control; format: functional; outline: as §2
Aorta [4] = assay: Vasorelaxation activity in rat aorta assessed as inhibition of norepinephrine-induced phasic contraction at 12.5 ug/ml preincubated for 15 mins relative to control; format: functional; outline: as §2
Aorta [5] = assay: Vasorelaxation activity in rat aorta assessed as inhibition of norepinephrine-induced tonic contraction at 12.5 ug/ml preincubated for 15 mins relative to control; format: functional; outline: as §2
[6] = Antiplatelet activity against rabbit platelets assessed as inhibition of thrombin-induced platelet aggregation at 25 ug/ml preincubated for 3 mins by turbidimetric method; format: functional, Oryctolagus cuniculus; outline: as §1
[7] = Antiplatelet activity against rabbit platelets assessed as inhibition of arachidonic acid-induced platelet aggregation at 25 ug/ml preincubated for 3 mins by turbidimetric method; format: functional, Oryctolagus cuniculus; outline: as §1
[8] = Antiplatelet activity against rabbit platelets assessed as inhibition of collagen-induced platelet aggregation at 25 ug/ml preincubated for 3 mins by turbidimetric method; format: functional, Oryctolagus cuniculus; outline: as §1
[9] = Antiplatelet activity against rabbit platelets assessed as inhibition of PAF-induced platelet aggregation at 100 ug/ml preincubated for 3 mins by turbidimetric method; format: functional, Oryctolagus cuniculus; outline: as §1
[10] = Antiplatelet activity against rabbit platelets assessed as inhibition of thrombin-induced platelet aggregation at 100 ug/ml preincubated for 3 mins by turbidimetric method; format: functional, Oryctolagus cuniculus; outline: as §1
[11] = Antiplatelet activity against rabbit platelets assessed as inhibition of arachidonic acid-induced platelet aggregation at 100 ug/ml preincubated for 3 mins by turbidimetric method; format: functional, Oryctolagus cuniculus; outline: as §1
[12] = Antiplatelet activity against rabbit platelets assessed as inhibition of arachidonic acid-induced platelet aggregation at 50 ug/ml preincubated for 3 mins by turbidimetric method; format: functional, Oryctolagus cuniculus; outline: as §1
[13] = Antiplatelet activity against rabbit platelets assessed as inhibition of arachidonic acid-induced platelet aggregation at 20 ug/ml preincubated for 3 mins by turbidimetric method; format: functional, Oryctolagus cuniculus; outline: as §1
[14] = Antiplatelet activity against rabbit platelets assessed as inhibition of arachidonic acid-induced platelet aggregation at 10 ug/ml preincubated for 3 mins by turbidimetric method; format: functional, Oryctolagus cuniculus; outline: as §1
[15] = Antiplatelet activity against rabbit platelets assessed as inhibition of arachidonic acid-induced platelet aggregation at 5 ug/ml preincubated for 3 mins by turbidimetric method; format: functional, Oryctolagus cuniculus
Outline: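 Washed rabbit platelet suspension preincubated with DMSO (0.5%, control) or sample at 37 °C for 3 min. Arachidonic acid (100 μM) then added. Turbidimetric read-out with platelet suspension as 0% and platelet-free Tyrode's solution as 100% aggregation. Percent aggregation read at 6 min. Means ± S.E.M. (n).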

[16] = Antiplatelet activity against rabbit platelets assessed as inhibition of collagen-induced platelet aggregation at 100 ug/ml preincubated for 3 mins by turbidimetric method; format: functional, Oryctolagus cuniculus; outline: as §1
Aorta [17] = assay: Vasorelaxation activity in rat aorta assessed as inhibition of K+-induced contraction at 100 ug/ml preincubated for 15 mins relative to control; format: functional; outline: as §2
Aorta [18] = assay: Vasorelaxation activity in rat aorta assessed as inhibition of K+-induced contraction at 30 ug/ml preincubated for 15 mins relative to control; format: functional; outline: as §2
Aorta [19] = assay: Vasorelaxation activity in rat aorta assessed as inhibition of norepinephrine-induced phasic contraction at 100 ug/ml preincubated for 15 mins relative to control; format: functional; outline: as §2
Aorta [20] = assay: Vasorelaxation activity in rat aorta assessed as inhibition of norepinephrine-induced phasic contraction at 30 ug/ml preincubated for 15 mins relative to control; format: functional; outline: as §2
Aorta [21] = assay: Vasorelaxation activity in rat aorta assessed as inhibition of norepinephrine-induced tonic contraction at 100 ug/ml preincubated for 15 mins relative to control; format: functional; outline: as §2
Aorta [22] = assay: Vasorelaxation activity in rat aorta assessed as inhibition of norepinephrine-induced tonic contraction at 30 ug/ml preincubated for 15 mins relative to control; format: functional; outline: as §2
[23] = Antiplatelet activity against rabbit platelets assessed as inhibition of PAF-induced platelet aggregation at 50 ug/ml preincubated for 3 mins by turbidimetric method; format: functional, Oryctolagus cuniculus; outline: as §1
[24] = Antiplatelet activity against rabbit platelets assessed as inhibition of PAF-induced platelet aggregation at 20 ug/ml preincubated for 3 mins by turbidimetric method; format: functional, Oryctolagus cuniculus; outline: as §1
[25] = Antiplatelet activity against rabbit platelets assessed as inhibition of PAF-induced platelet aggregation at 10 ug/ml preincubated for 3 mins by turbidimetric method; format: functional, Oryctolagus cuniculus; outline: as §1
Aorta [26] = assay: Vasorelaxation activity in rat aorta assessed as inhibition of K+-induced contraction at 50 ug/ml preincubated for 15 mins relative to control; format: functional; outline: as §2
Aorta [27] = assay: Vasorelaxation activity in rat aorta assessed as inhibition of K+-induced contraction at 15 ug/ml preincubated for 15 mins relative to control; format: functional; outline: as §2
Aorta [28] = assay: Vasorelaxation activity in rat aorta assessed as inhibition of K+-induced contraction at 5 ug/ml preincubated for 15 mins relative to control; format: functional; outline: as §2
Aorta [29] = assay: Vasorelaxation activity in rat aorta assessed as inhibition of norepinephrine-induced phasic contraction at 50 ug/ml preincubated for 15 mins relative to control; format: functional; outline: as §2
Aorta [30] = assay: Vasorelaxation activity in rat aorta assessed as inhibition of norepinephrine-induced phasic contraction at 15 ug/ml preincubated for 15 mins relative to control; format: functional; outline: as §2
Aorta [31] = assay: Vasorelaxation activity in rat aorta assessed as inhibition of norepinephrine-induced tonic contraction at 50 ug/ml preincubated for 15 mins relative to control; format: functional; outline: as §2
Aorta [32] = assay: Vasorelaxation activity in rat aorta assessed as inhibition of norepinephrine-induced tonic contraction at 15 ug/ml preincubated for 15 mins relative to control; format: functional; outline: as §2

Question: For `COc1cccc2c1c1ccnc3ccc(=O)n2c31`, which Activity [1] is on record?
Answer: 84.8%

Question: What about the Activity (Aorta [2]) of the same compound?
Answer: 57.9%

Question: What about the Activity (Aorta [3]) of the same compound?
Answer: 74.5%

Question: What about the Activity (Aorta [4]) of the same compound?
Answer: 88.4%

Question: And the Activity (Aorta [5])?
Answer: 78.9%

Question: What about the Activity [6] of the same compound?
Answer: 90.3%

Question: And the Activity [7]?
Answer: 80.4%

Question: And the Activity [8]?
Answer: 76.3%

Question: Which results are given for `CC/C=C/C/C=C\CC/C=C/C=C/C(=O)NCC(C)(C)O`?
Answer: Activity [9]: 38.4%; Activity [10]: 89.2%; Activity [11]: 0%; Activity [12]: 0%; Activity [13]: 4%; Activity [14]: 27.8%; Activity [15]: 46.2%; Activity [16]: 0%

Question: What does the source list for `COc1ccc(-c2oc3c(OC)c(O)cc(O)c3c(=O)c2O)cc1` [PRUDOMESTIN]?
Answer: Activity [9]: 73.3%; Activity (Aorta [17]): 36.7%; Activity (Aorta [18]): 83.4%; Activity (Aorta [19]): 20%; Activity (Aorta [20]): 100.6%; Activity (Aorta [21]): 46.7%; Activity (Aorta [22]): 97.8%; Activity [10]: 87.5%; Activity [11]: 0%; Activity [13]: 0%; Activity [14]: 64.5%; Activity [16]: 58.1%

Question: For `COc1ccc(-c2oc3c(OC)c(OC)cc(OC(C)=O)c3c(=O)c2OC(C)=O)cc1`, which Activity [9] is on record?
Answer: 0%

Question: And the Activity [23]?
Answer: 46.7%

Question: And the Activity [24]?
Answer: 71.2%

Question: What about the Activity [25] of the same compound?
Answer: 78%

Question: And the Activity (Aorta [26])?
Answer: 25.3%

Question: What about the Activity (Aorta [27]) of the same compound?
Answer: 57.1%

Question: What about the Activity (Aorta [28]) of the same compound?
Answer: 84.8%

Question: What about the Activity (Aorta [29]) of the same compound?
Answer: 74.6%

Question: What about the Activity (Aorta [30]) of the same compound?
Answer: 94.6%

Question: What about the Activity (Aorta [31]) of the same compound?
Answer: 58.7%

Question: And the Activity (Aorta [32])?
Answer: 86.3%

Question: What about the Activity [10] of the same compound?
Answer: 88.5%

Question: What about the Activity [11] of the same compound?
Answer: 0%

Question: What about the Activity [13] of the same compound?
Answer: 0%

Question: And the Activity [14]?
Answer: 29%

Question: And the Activity [15]?
Answer: 51.1%

Question: What about the Activity [16] of the same compound?
Answer: 5.1%
